Test results as given in ChEMBL document CHEMBL4406880, “Design, synthesis, and bioactivity of dihydropyrimidine derivatives as kinesin spindle protein inhibitors” (Bioorg Med Chem, 2019).

Experiments:
Format in all cases: functional
[1] = system: SR; experiment: Growth inhibition of human SR cells assessed as growth percentage at 10 uM incubated for 48 hrs by sulforhodamine B assay relative to control; details: read-out: Activity
Outline: (§1)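 NCI-60 single-dose screen. Cells were grown in RPMI 1640 with 5% FBS and 2 mM L-glutamine and plated at 5,000–40,000 cells/well. After an overnight preincubation at 37 °C in 5% CO2, compound was added at a final 10 µM from a DMSO stock, with DMSO/PBS controls. After 48 h, cells were TCA-fixed and stained with 0.4% SRB, and absorbance was read at 515 nm. Growth is given as a percentage of untreated control.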

[2] = system: EKVX; experiment: Growth inhibition of human EKVX cells assessed as growth percentage at 10 uM incubated for 48 hrs by sulforhodamine B assay relative to control; details: read-out: Activity
Outline: (§2)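 NCI-60 one-dose screen: cells in RPMI 1640 with 5% FBS and 2 mM L-glutamine, plated at 5,000–40,000 cells/well and preincubated 24 h at 37 °C, 5% CO2. Compound is added from a DMSO stock to a final 10 µM and incubated 48 h. Cells are TCA-fixed and stained with sulforhodamine B, read at 515 nm. Output is % growth versus untreated control, with a time-zero plate.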

[3] = system: HOP-62; experiment: Growth inhibition of human HOP62 cells assessed as growth percentage at 10 uM incubated for 48 hrs by sulforhodamine B assay relative to control; details: HOP-62, 48 h, read-out: Activity
Outline: (§3)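 NCI-60 one-dose screen. Cells in RPMI 1640 with 5% FBS and 2 mM L-glutamine, seeded at 5,000–40,000 cells/well according to doubling time, and preincubated overnight at 37 °C, 5% CO2. A time-zero plate was TCA-fixed at drug addition. Compound from DMSO stock, final 10 µM, 48 h; DMSO vehicle controls. Fixation with TCA, 10% final (16% for suspension cells). SRB stain, Tris solubilization, A515. Result given as % growth versus untreated cells.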

[4] = system: HOP-92; experiment: Growth inhibition of human HOP92 cells assessed as growth percentage at 10 uM incubated for 48 hrs by sulforhodamine B assay relative to control; details: HOP-92, 48 h, read-out: Activity; outline: as §3
[5] = system: NCI-H23; experiment: Growth inhibition of human NCI-H23 cells assessed as growth percentage at 10 uM incubated for 48 hrs by sulforhodamine B assay relative to control; details: NCI-H23, 48 h, read-out: Activity; outline: as §3
[6] = system: NCI-H322M; experiment: Growth inhibition of human NCI-H322M cells assessed as growth percentage at 10 uM incubated for 48 hrs by sulforhodamine B assay relative to control; details: read-out: Activity; outline: as §3
[7] = system: NCI-H460; experiment: Growth inhibition of human NCI-H460 cells assessed as growth percentage at 10 uM incubated for 48 hrs by sulforhodamine B assay relative to control; details: NCI-H460, 48 h, read-out: Activity; outline: as §3
[8] = system: NCI-H522; experiment: Growth inhibition of human NCI-H522 cells assessed as growth percentage at 10 uM incubated for 48 hrs by sulforhodamine B assay relative to control; details: NCI-H522, 48 h, read-out: Activity; outline: as §3
[9] = system: HCC 2998; experiment: Growth inhibition of human HCC2998 cells assessed as growth percentage at 10 uM incubated for 48 hrs by sulforhodamine B assay relative to control; details: HCC 2998, 48 h, read-out: Activity; outline: as §2
[10] = system: KM12; experiment: Growth inhibition of human KM12 cells assessed as growth percentage at 10 uM incubated for 48 hrs by sulforhodamine B assay relative to control; details: KM12, 48 h, read-out: Activity; outline: as §3
[11] = system: SF-268; experiment: Growth inhibition of human SF268 cells assessed as growth percentage at 10 uM incubated for 48 hrs by sulforhodamine B assay relative to control; details: SF-268, 48 h, read-out: Activity; outline: as §1
[12] = system: SF-295; experiment: Growth inhibition of human SF295 cells assessed as growth percentage at 10 uM incubated for 48 hrs by sulforhodamine B assay relative to control; details: SF-295, 48 h, read-out: Activity; outline: as §1
[13] = system: SNB-19; experiment: Growth inhibition of human SNB19 cells assessed as growth percentage at 10 uM incubated for 48 hrs by sulforhodamine B assay relative to control; details: SNB-19, 48 h, read-out: Activity; outline: as §1
[14] = system: Malme-3M; experiment: Growth inhibition of human MALME-3M cells assessed as growth percentage at 10 uM incubated for 48 hrs by sulforhodamine B assay relative to control; details: read-out: Activity; outline: as §3
[15] = system: SK-MEL-2; experiment: Growth inhibition of human SK-MEL-2 cells assessed as growth percentage at 10 uM incubated for 48 hrs by sulforhodamine B assay relative to control; details: SK-MEL-2, 48 h, read-out: Activity; outline: as §1
[16] = system: SK-MEL-28; experiment: Growth inhibition of human SK-MEL-28 cells assessed as growth percentage at 10 uM incubated for 48 hrs by sulforhodamine B assay relative to control; details: SK-MEL-28, 48 h, read-out: Activity; outline: as §1
[17] = system: UACC-257; experiment: Growth inhibition of human UACC257 cells assessed as growth percentage at 10 uM incubated for 48 hrs by sulforhodamine B assay relative to control; details: UACC-257, 48 h, read-out: Activity; outline: as §1
[18] = system: OVCAR-3; experiment: Growth inhibition of human OVCAR3 cells assessed as growth percentage at 10 uM incubated for 48 hrs by sulforhodamine B assay relative to control; details: OVCAR-3, 48 h, read-out: Activity; outline: as §3
[19] = system: OVCAR-4; experiment: Growth inhibition of human OVCAR4 cells assessed as growth percentage at 10 uM incubated for 48 hrs by sulforhodamine B assay relative to control; details: OVCAR-4, 48 h, read-out: Activity; outline: as §3
[20] = system: OVCAR-5; experiment: Growth inhibition of human OVCAR5 cells assessed as growth percentage at 10 uM incubated for 48 hrs by sulforhodamine B assay relative to control; details: OVCAR-5, 48 h, read-out: Activity; outline: as §1
[21] = system: OVCAR-8; experiment: Growth inhibition of human OVCAR8 cells assessed as growth percentage at 10 uM incubated for 48 hrs by sulforhodamine B assay relative to control; details: OVCAR-8, 48 h, read-out: Activity; outline: as §1
[22] = system: NCI/ADR-RES; experiment: Growth inhibition of human NCI/ADR-RES cells assessed as growth percentage at 10 uM incubated for 48 hrs by sulforhodamine B assay relative to control; details: read-out: Activity; outline: as §3
[23] = system: 786-0; experiment: Growth inhibition of human 786-0 cells assessed as growth percentage at 10 uM incubated for 48 hrs by sulforhodamine B assay relative to control; details: 786-0, 48 h, read-out: Activity; outline: as §2
[24] = system: A498; experiment: Growth inhibition of human A498 cells assessed as growth percentage at 10 uM incubated for 48 hrs by sulforhodamine B assay relative to control; details: A498, 48 h, read-out: Activity; outline: as §2
[25] = system: ACHN; experiment: Growth inhibition of human ACHN cells assessed as growth percentage at 10 uM incubated for 48 hrs by sulforhodamine B assay relative to control; details: read-out: Activity; outline: as §2
[26] = system: MDA-MB-231; experiment: Growth inhibition of human MDA-MB-231 cells assessed as growth percentage at 10 uM incubated for 48 hrs by sulforhodamine B assay relative to control; details: MDA-MB-231, 48 h, read-out: Activity; outline: as §3
[27] = system: T47D; experiment: Growth inhibition of human T47D cells assessed as growth percentage at 10 uM incubated for 48 hrs by sulforhodamine B assay relative to control; details: read-out: Activity; outline: as §1

Structure (SMILES)	growth at 10 µM [1]	growth at 10 µM [2]	growth at 10 µM [3]	growth at 10 µM [4]	growth at 10 µM [5]	growth at 10 µM [6]	growth at 10 µM [7]	growth at 10 µM [8]	growth at 10 µM [9]	growth at 10 µM [10]	growth at 10 µM [11]	growth at 10 µM [12]	growth at 10 µM [13]	growth at 10 µM [14]	growth at 10 µM [15]	growth at 10 µM [16]	growth at 10 µM [17]	growth at 10 µM [18]	growth at 10 µM [19]	growth at 10 µM [20]	also measured
CC1(C)CC(=O)C2=C(C1)NC(=O)NC2c1ccc2c(c1)OCO2 (racemic)	118%	107%	122%	112%	104%	105%	117%	93.9%	109%	108%	98.8%	112%	108%	100%	104%	111%	102%	115%	102%	108%	growth at 10 µM [21]: 104%; growth at 10 µM [22]: 104%; growth at 10 µM [23]: 105%; growth at 10 µM [24]: 124%; growth at 10 µM [25]: 109%; growth at 10 µM [26]: 111%; growth at 10 µM [27]: 106%
CC(=O)C1=C(C)NC(=O)NC1c1ccc2c(c1)OCO2 (racemic)	108%	101%	103%	102%	101%	104%	114%	91.1%	107%	110%	107%	106%	95.4%	104%	110%	115%	107%	115%	108%	102%	growth at 10 µM [21]: 103%; growth at 10 µM [22]: 106%; growth at 10 µM [23]: 105%; growth at 10 µM [24]: 120%; growth at 10 µM [25]: 108%; growth at 10 µM [26]: 102%; growth at 10 µM [27]: 91.8%
CC(=O)C1=C(C)NC(=S)NC1c1ccc2c(c1)OCO2 (racemic)	104%	106%	104%	92.5%	107%	112%	109%	92.3%	108%	109%	100%	104%	98.9%	108%	106%	116%	102%	109%	103%	101%	growth at 10 µM [21]: 103%; growth at 10 µM [22]: 112%; growth at 10 µM [23]: 103%; growth at 10 µM [24]: 115%; growth at 10 µM [25]: 103%; growth at 10 µM [26]: 104%; growth at 10 µM [27]: 96.2%
CC1=C(C(=O)OCC(C)C)C(c2ccc3c(c2)OCO3)NC(=O)N1 (racemic)	108%	95.5%	114%	102%	102%	115%	113%	91.1%	108%	104%	101%	99.5%	107%	99.8%	104%	113%	103%	117%	104%	104%	growth at 10 µM [21]: 103%; growth at 10 µM [22]: 106%; growth at 10 µM [23]: 104%; growth at 10 µM [24]: 121%; growth at 10 µM [25]: 105%; growth at 10 µM [26]: 106%; growth at 10 µM [27]: 97.5%
